Reference: paper PMC6606825 (Journal of Ginseng Research, 2018)

Assay: Pharmacokinetics of CK and its metabolite 20
Type: in vivo, healthy Chinese volunteers
Method in brief: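 Healthy adults given one oral tablet dose fasting (overnight, or 10 h in a crossover food-effect arm); 30 subjects from the 100/200/400 mg groups were pooled with 24 from 200 mg fasting periods. Plasma was stored at −70°C, extracted with MTBE plus internal standards and assayed by LC-MS/MS. Cmax was observed and AUClast calculated by linear trapezoid, each divided by dose. The metabolite/parent ratio was also calculated. Genotyping used Sequenom MassARRAY, and log-transformed values were compared by one-way ANOVA.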

[1] = ABCC4 rs2274406 TT (first line), mean (SD)
[2] = ABCC4 rs2274406 TT (third line), mean (SD)
[3] = ABCG2 rs2054576 AA (first line), mean (SD)
[4] = ABCG2 rs2054576 AA (third line), mean (SD)

CC(C)=CCC[C@](C)(O)[C@H]1CC[C@]2(C)[C@@H]1[C@H](O)C[C@@H]1[C@@]3(C)CC[C@H](O)C(C)(C)[C@@H]3CC[C@]12C [20(S)-PPD, 20(S)-protopanaxadiol]
Ratio 20(S)-PPD/CK AUClast/D (ABCC4 rs1151471 TT, mean (SD)): 2.12 (2.57) %
Ratio 20(S)-PPD/CK Cmax/D (ABCC4 rs1151471 TT, mean (SD)): 0.52 (0.50) %
20(S)-PPD AUClast/D (ABCC4 rs1189437 GG, n = 1): 3.78 (−)
20(S)-PPD Cmax/D (ABCC4 rs1189437 GG, n = 1): 0.11 (−)
Ratio 20(S)-PPD/CK AUClast/D (ABCC4 rs1189437 GG, n = 1): 31.18 (−) %
Ratio 20(S)-PPD/CK Cmax/D (ABCC4 rs1189437 GG, n = 1): 6.05 (−) %
20(S)-PPD AUClast/D (ABCC4 rs1189437 GT, mean (SD)): 1.25 (0.80)
20(S)-PPD Cmax/D (ABCC4 rs1189437 GT, mean (SD)): 0.05 (0.03)
Ratio 20(S)-PPD/CK AUClast/D (ABCC4 rs1189437 GT, mean (SD)): 7.87 (7.32) %
Ratio 20(S)-PPD/CK Cmax/D (ABCC4 rs1189437 GT, mean (SD)): 2.35 (2.55) %
20(S)-PPD AUClast/D (ABCC4 rs1189437 TT, mean (SD)): 0.54 (0.49)
20(S)-PPD Cmax/D (ABCC4 rs1189437 TT, mean (SD)): 0.02 (0.02)
Ratio 20(S)-PPD/CK AUClast/D (ABCC4 rs1189437 TT, mean (SD)): 2.03 (2.50) %
Ratio 20(S)-PPD/CK Cmax/D (ABCC4 rs1189437 TT, mean (SD)): 0.50 (0.49) %
20(S)-PPD AUClast/D (ABCC4 rs1751034 TC, mean (SD)): 1.51 (1.01)
20(S)-PPD Cmax/D (ABCC4 rs1751034 TC, mean (SD)): 0.05 (0.04)
Ratio 20(S)-PPD/CK Cmax/D (ABCC4 rs1751034 TC, mean (SD)): 2.88 (2.68) %
20(S)-PPD AUClast/D (ABCC4 rs1751034 TT, mean (SD)): 0.59 (0.51)
20(S)-PPD Cmax/D (ABCC4 rs1751034 TT, mean (SD)): 0.02 (0.02)
Ratio 20(S)-PPD/CK AUClast/D (ABCC4 rs1751034 TT, mean (SD)): 2.17 (2.45) %
Ratio 20(S)-PPD/CK Cmax/D (ABCC4 rs1751034 TT, mean (SD)): 0.55 (0.50) %
20(S)-PPD AUClast/D (ABCC4 rs2274406 CT, mean (SD)): 0.77 (0.73)
20(S)-PPD Cmax/D (ABCC4 rs2274406 CT, mean (SD)): 0.03 (0.03)
Ratio 20(S)-PPD/CK AUClast/D (ABCC4 rs2274406 CT, mean (SD)): 3.81 (4.77) %
Ratio 20(S)-PPD/CK Cmax/D (ABCC4 rs2274406 CT, mean (SD)): 1.15 (1.88) %
20(S)-PPD AUClast/D [1]: 0.78 (0.55)
20(S)-PPD Cmax/D [1]: 0.03 (0.03)
Ratio 20(S)-PPD/CK AUClast/D [1]: 2.75 (2.87) %
Ratio 20(S)-PPD/CK Cmax/D [1]: 0.63 (0.46) %
20(S)-PPD AUClast/D [2]: 0.97 (1.01)
20(S)-PPD Cmax/D [2]: 0.03 (0.03)
Ratio 20(S)-PPD/CK AUClast/D [2]: 6.34 (9.72) %
Ratio 20(S)-PPD/CK Cmax/D [2]: 1.49 (1.93) %
20(S)-PPD AUClast/D (ABCC4 rs2274407 CA, mean (SD)): 0.70 (0.61)
20(S)-PPD Cmax/D (ABCC4 rs2274407 CA, mean (SD)): 0.03 (0.02)
Ratio 20(S)-PPD/CK AUClast/D (ABCC4 rs2274407 CA, mean (SD)): 3.96 (6.67) %
Ratio 20(S)-PPD/CK Cmax/D (ABCC4 rs2274407 CA, mean (SD)): 1.04 (1.40) %
20(S)-PPD AUClast/D (ABCC4 rs2274407 CC, mean (SD)): 0.87 (0.83)
20(S)-PPD Cmax/D (ABCC4 rs2274407 CC, mean (SD)): 0.03 (0.03)
Ratio 20(S)-PPD/CK AUClast/D (ABCC4 rs2274407 CC, mean (SD)): 4.39 (6.18) %
Ratio 20(S)-PPD/CK Cmax/D (ABCC4 rs2274407 CC, mean (SD)): 1.18 (1.84) %
20(S)-PPD AUClast/D (ABCC4 rs4148546 AA, mean (SD)): 1.01 (0.97)
20(S)-PPD Cmax/D (ABCC4 rs4148546 AA, mean (SD)): 0.03 (0.03)
Ratio 20(S)-PPD/CK AUClast/D (ABCC4 rs4148546 AA, mean (SD)): 6.66 (9.45) %
Ratio 20(S)-PPD/CK Cmax/D (ABCC4 rs4148546 AA, mean (SD)): 1.37 (1.86) %
20(S)-PPD AUClast/D (ABCC4 rs4148546 GA, mean (SD)): 0.87 (0.75)
20(S)-PPD Cmax/D (ABCC4 rs4148546 GA, mean (SD)): 0.03 (0.03)
Ratio 20(S)-PPD/CK AUClast/D (ABCC4 rs4148546 GA, mean (SD)): 4.17 (4.77) %
Ratio 20(S)-PPD/CK Cmax/D (ABCC4 rs4148546 GA, mean (SD)): 1.32 (1.94) %
20(S)-PPD AUClast/D (ABCC4 rs4148546 GG, mean (SD)): 0.47 (0.46)
20(S)-PPD Cmax/D (ABCC4 rs4148546 GG, mean (SD)): 0.02 (0.02)
Ratio 20(S)-PPD/CK AUClast/D (ABCC4 rs4148546 GG, mean (SD)): 1.34 (1.47) %
Ratio 20(S)-PPD/CK Cmax/D (ABCC4 rs4148546 GG, mean (SD)): 0.41 (0.46) %
20(S)-PPD AUClast/D [3]: 0.78 (0.79)
20(S)-PPD Cmax/D [3]: 0.03 (0.03)
Ratio 20(S)-PPD/CK AUClast/D [3]: 4.17 (5.11) %
Ratio 20(S)-PPD/CK Cmax/D [3]: 1.26 (1.98) %
20(S)-PPD AUClast/D [4]: 2.05 (1.51)
20(S)-PPD Cmax/D [4]: 0.06 (0.04)
Ratio 20(S)-PPD/CK AUClast/D [4]: 12.95 (15.83) %
Ratio 20(S)-PPD/CK Cmax/D [4]: 2.56 (3.02) %
20(S)-PPD AUClast/D (ABCG2 rs2054576 GA, mean (SD)): 0.73 (0.53)
20(S)-PPD Cmax/D (ABCG2 rs2054576 GA, mean (SD)): 0.03 (0.02)
Ratio 20(S)-PPD/CK AUClast/D (ABCG2 rs2054576 GA, mean (SD)): 3.30 (5.27) %
Ratio 20(S)-PPD/CK Cmax/D (ABCG2 rs2054576 GA, mean (SD)): 0.83 (1.11) %
20(S)-PPD AUClast/D (ABCG2 rs2231142 GG, mean (SD)): 0.62 (0.53)
20(S)-PPD Cmax/D (ABCG2 rs2231142 GG, mean (SD)): 0.02 (0.02)
Ratio 20(S)-PPD/CK AUClast/D (ABCG2 rs2231142 GG, mean (SD)): 2.95 (3.04) %
Ratio 20(S)-PPD/CK Cmax/D (ABCG2 rs2231142 GG, mean (SD)): 0.78 (0.71) %
20(S)-PPD AUClast/D (ABCG2 rs2231142 GT, mean (SD)): 0.88 (0.83)
20(S)-PPD Cmax/D (ABCG2 rs2231142 GT, mean (SD)): 0.03 (0.04)
Ratio 20(S)-PPD/CK AUClast/D (ABCG2 rs2231142 GT, mean (SD)): 4.13 (5.64) %
Ratio 20(S)-PPD/CK Cmax/D (ABCG2 rs2231142 GT, mean (SD)): 1.45 (2.39) %
20(S)-PPD AUClast/D (ABCG2 rs2231142 TT, mean (SD)): 2.05 (1.51)
20(S)-PPD Cmax/D (ABCG2 rs2231142 TT, mean (SD)): 0.06 (0.04)
Ratio 20(S)-PPD/CK AUClast/D (ABCG2 rs2231142 TT, mean (SD)): 12.95 (15.83) %
Ratio 20(S)-PPD/CK Cmax/D (ABCG2 rs2231142 TT, mean (SD)): 2.56 (3.02) %
20(S)-PPD AUClast/D (ABCG2 rs2231148 AA, mean (SD)): 0.68 (0.31)
20(S)-PPD Cmax/D (ABCG2 rs2231148 AA, mean (SD)): 0.03 (0.01)
Ratio 20(S)-PPD/CK AUClast/D (ABCG2 rs2231148 AA, mean (SD)): 3.01 (2.32) %
Ratio 20(S)-PPD/CK Cmax/D (ABCG2 rs2231148 AA, mean (SD)): 0.84 (0.60) %
20(S)-PPD AUClast/D (ABCG2 rs2231148 AT, mean (SD)): 0.93 (0.97)
20(S)-PPD Cmax/D (ABCG2 rs2231148 AT, mean (SD)): 0.03 (0.04)
Ratio 20(S)-PPD/CK AUClast/D (ABCG2 rs2231148 AT, mean (SD)): 4.06 (6.40) %
Ratio 20(S)-PPD/CK Cmax/D (ABCG2 rs2231148 AT, mean (SD)): 1.42 (2.72) %
20(S)-PPD AUClast/D (ABCG2 rs2231148 TT, mean (SD)): 0.80 (0.80)
20(S)-PPD Cmax/D (ABCG2 rs2231148 TT, mean (SD)): 0.03 (0.02)
Ratio 20(S)-PPD/CK AUClast/D (ABCG2 rs2231148 TT, mean (SD)): 4.75 (7.36) %
Ratio 20(S)-PPD/CK Cmax/D (ABCG2 rs2231148 TT, mean (SD)): 1.11 (1.45) %
20(S)-PPD AUClast/D (ABCG2 rs2725248 AA, mean (SD)): 0.69 (0.78)
20(S)-PPD Cmax/D (ABCG2 rs2725248 AA, mean (SD)): 0.02 (0.03)
Ratio 20(S)-PPD/CK AUClast/D (ABCG2 rs2725248 AA, mean (SD)): 3.94 (7.05) %
Ratio 20(S)-PPD/CK Cmax/D (ABCG2 rs2725248 AA, mean (SD)): 0.92 (1.40) %
20(S)-PPD AUClast/D (ABCG2 rs2725248 CA, mean (SD)): 1.05 (0.79)
20(S)-PPD Cmax/D (ABCG2 rs2725248 CA, mean (SD)): 0.04 (0.03)
Ratio 20(S)-PPD/CK AUClast/D (ABCG2 rs2725248 CA, mean (SD)): 4.84 (5.49) %
Ratio 20(S)-PPD/CK Cmax/D (ABCG2 rs2725248 CA, mean (SD)): 1.53 (2.29) %
20(S)-PPD AUClast/D (ABCG2 rs2725248 CC, mean (SD)): 0.96 (1.03)
20(S)-PPD Cmax/D (ABCG2 rs2725248 CC, mean (SD)): 0.03 (0.03)
Ratio 20(S)-PPD/CK AUClast/D (ABCG2 rs2725248 CC, mean (SD)): 3.24 (3.92) %
